ABCG2 inh – blocks JC-1 efflux by human ABCG2 transporter | inhibition, % at 6.6 µM | 0.1% of 190,000 active | IgMXP3 cells, flow cytometry;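 active = inhibition above 80%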;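 note: 0% = DMSO and 100% = nicardipine control wells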
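test system = two drug-resistant human cell lines, ABCG2 and ABCB1 | amount = 3 million cells/mL final, two lines in 1:1 ratio | reagent = JC-1 transporter substrate | doses = one concentration, 6.6 µM final | incubation = 10 min at 25 °C | signal = flow cytometric JC-1 green MFI at 530 nm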
EP2 mod – modulators of human EP2 prostaglandin E2 receptor | P43116 | EP2-expressing cells, cAMP HTRF FRET, PGE2 co-stimulation | induction, % at 25 µM | 0.83% of 260,000 active | AID 940;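 active = compounds whose cAMP rise, as percent of the full-agonist control response, exceeds 60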;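 note: rat C6 glioma line stably carrying human EP2 under a CMV promoter; the protocol text gives 20 µM as final concentration; 100% = response of wells given 1 µM PGE2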
RBBP9 inh – inhibitors of human serine hydrolase RBBP9; recombinant RBBP9, FP-Rh probe fluorescence polarization; O75884; inhibition, % at 7.94 µM; 0.2% of 220,000 active;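 active = inhibition above the campaign mean of all tested compounds plus 3 SD, cut at about 14% in these data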;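 note: plate controls were DMSO wells with RBBP9 for no effect and wells lacking RBBP9 protein for full effect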
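Test system: recombinant human RBBP9. Quantity: 2.5 µM RBBP9 dispensing solution, before mixing. Detection: FP readout at 525/598 nm. Reagent: Serine-hydrolase probe FP-Rh, 375 nM pre-mixing. Measure: % inhibition. Control set: DMSO-treated enzyme wells and wells lacking RBBP9. Buffer or medium: Tris-NaCl-Pluronic buffer, pH 8.0. Times: preincubation 30 min plus labeling 45 min at 25 °C.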
PGE2 EP2 inh – EP2 receptor (human) inhibition. P43116. C6 glioma cells expressing human EP2, cAMP TR-FRET; cells stimulated with saturating PGE2. inhibition, % at 25 µM. 0.52% of 260,000 active. AID 1422;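 active = percent inhibition above 40 after rounding to a whole number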;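 note: rat C6 glioma host cells with rolipram phosphodiesterase inhibitor present; the protocol text gives 20 µM as final concentration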
ABCB1 block – inhibitors of human ABCB1 transporter, ABCG2 counter-screen | P08183 | CCRF-Adr cells, JC-1 efflux, flow cytometry | inhibition, % at 6.6 µM | 0.067% of 190,000 active | AID 1326; in the data active = inhibition above about 40%;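 note: 0% = vehicle and 100% = reference inhibitor; higher value means more JC-1 retained so stronger ABCB1 efflux block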
The depositor's hits bear a star; nt = no result shown; ! = not active in a repeat. In the library only some 1.5% were active in any assay of this set; here they are far more common.

SMILES | ABCG2 inh | EP2 mod | RBBP9 inh | PGE2 EP2 inh | ABCB1 block
CC(=O)Nc1ccc(NC(=O)Nc2ccc3c(c2)N(C)C(=O)CS3)cc1 | -1 | -48 | 3 | 6 | 0
CCc1nnc(NC(=O)CSc2nc(-c3ccccc3)c(-c3ccccc3)o2)s1 | 1 | -16 | -2 | 9 | 0
S=c1nc[nH]c2c1cnn2-c1ccccc1 | nt | 71* | 3 | 9 | nt
CCC(CN1CCOCC1)NC(=O)Cc1sc(C)nc1-c1ccc(C)cc1 (configuration not stated) | nt | -24 | nt | 2 | nt
CCCc1nn(CC(=O)N2CC(C)CC(C)C2)c(=O)c2cc3ccsc3n12 (configuration not stated) | nt | -16 | nt | nt | nt
Cc1ccc(/C=C/C(=O)c2ccc(Br)cc2)o1 | nt | -107 | nt | 95* | nt
CCn1c(SCC(=O)Nc2cccc(C(=O)OC)c2)nc2ccccc2c1=O | nt | 12 | nt | 11 | nt
COc1ccc2[nH]c3c(=S)nc[nH]c3c2c1 | 1 | 62* | -7 | 12 | 0
CN1C(=O)/C(=N\OC(=O)c2ccccc2Cl)c2ccccc21 | 9 | -21 | -4 | 4 | 1
c1ccc(Oc2nc(-c3cccnc3)nc3ccccc23)cc1 | nt | 87* | -5 | 7 | nt
COc1ccc(CN(Cc2cccn2C)S(=O)(=O)c2ccccc2)cc1 | nt | 69* | -8 | 14 | nt
O=C(NC1CCCCC1)C(c1ccco1)N(Cc1ccc2c(c1)OCO2)C(=O)Cc1cccs1 (configuration not stated) | nt | 87* | nt | 10 | nt
S=c1[nH]nc(-c2ccco2)n1/N=C/c1cccc(Cl)c1Cl | -3 | 61* | -9 | 1 | -1
CCc1cc2cc3c(cc2n2c(=O)n(CC(=O)NCCOC)nc12)OCO3 | nt | 19 | nt | nt | nt
CCCCCCCCNC(C)C(O)c1ccc(SC(C)C)cc1 (configuration not stated) | -1 | -23 | -6 | 115*! | 1
O=C(N=c1ccn(-c2nc3ccccc3nc2NS(=O)(=O)c2ccc(Cl)cc2)cc1)c1cccs1 | nt | 21 | 7 | 48* | nt
C[C@H]1[C@H](O)[C@@H](C)C=CC=CC=CC=CC=CC=CC=C[C@H](O[C@H]2O[C@@H](C)[C@H](O)[C@@H](N)[C@@H]2O)C[C@@H]2O[C@@](O)(C[C@@H](O)C[C@@H](O)[C@@H](O)CC[C@@H](O)C[C@@H](O)CC(=O)O[C@H]1C)C[C@H](O)[C@H]2C(=O)O | nt | -10 | nt | 43* | nt
CCOC(=O)c1c(C)nc2c(c1-c1ccccc1)C(=O)c1ccccc1-2 | 7 | 61* | -1 | 6 | 1
O=C(Nc1cccc([N+](=O)[O-])c1)Nc1cccc([N+](=O)[O-])c1 | 9 | -59 | -13 | 6 | 0
CN(C)c1ccc(NC(=O)CSc2nc3ccccc3c(=O)n2C2CCCCC2)cc1 | 6 | 7 | -4 | 7 | 2
COc1ccc2cc(C(=O)NCC(=O)O)sc(=O)c2c1OC | 6 | 23 | -11 | nt | 1
CCC(c1nnnn1C1CCCC1)N(Cc1ccc(F)cc1)Cc1cc2cccc(C)c2[nH]c1=O (configuration not stated) | nt | 51 | nt | 19 | nt
COc1ccc(-c2cc(-c3cc(F)ccc3O)[nH]n2)cc1OC | 2 | -65 | -12 | 66* | 0
Nc1n[nH]c(-c2ccc(Cl)cc2)c1Br | nt | -39 | nt | 7 | nt
COc1ccc2cc1Oc1ccc(cc1)C[C@H]1c3c(cc(OC)c4c3Oc3cc5c(cc3O4)CCN[C@H]5C2)CCN1C | nt | -1 | nt | 47* | nt
SMILES | ABCG2 inh | EP2 mod | RBBP9 inh | PGE2 EP2 inh | ABCB1 block
CCCc1nn(CC(=O)NCCc2ccco2)c(=O)c2cc3ccsc3n12 | nt | -41 | nt | nt | nt
Cc1cc2c(s1)c1cn[nH]c(=O)c1n2Cc1ccc(F)cc1 | nt | -20 | nt | nt | nt
COc1ccc(-c2cc3nc(C)c(C)c(N(C)CCO)n3n2)cc1OC | nt | -5 | nt | 14 | nt
COc1ccccc1C1(O)CCN(Cc2ccc(O)c(CN3CCCCC3)c2)CC1 | nt | -29 | nt | 9 | nt
CCCCC[C@@H](O)[C@@H]1C(=O)O[C@@H](C)[C@@H](O)C=C/C=C\C=CC=C/C=C(/C)[C@H](O)C[C@H](O)C[C@H](O)C[C@H](O)C[C@H](O)C[C@H](O)C[C@@H]1O | nt | 23 | nt | 50* | nt
O=C(O)[C@@H]1[C@H](C(=O)Nc2cccc3cccnc23)[C@@H]2CC[C@H]1O2 | nt | -54 | nt | 58* | nt
Cc1ccc2cc(C)c3nnc(SCC(=O)N(C)c4nc(-c5ccccc5)cs4)n3c2c1 | nt | -8 | nt | 7 | nt
N#CC1=C(N)Oc2nc[nH]c(=O)c2C1c1cccc(OCC(N)=O)c1 (configuration not stated) | nt | 22 | nt | 4 | nt
OCC1OC(Nc2ccccc2)CC1O (configuration not stated) | nt | -36 | nt | 10 | nt
CC[C@H]1CN(C)[C@@H]2Cc3c([nH]c4ccccc34)C(=O)C[C@H]1[C@H]2C(=O)OC | nt | -3 | nt | 52* | nt
C=CS(=O)(=O)c1ccc(Oc2ccc(S(=O)(=O)C=C)cc2)cc1 | 5 | -61 | -9 | 72* | 1
ONC(=Nc1ccccc1Cl)c1ccccc1Cl | nt | 71* | -8 | 7 | nt
C#CCOc1ccc(C2C(C#N)=C(N)OC(C)=C2C(=O)OCC)cc1OC (configuration not stated) | nt | 30 | nt | 7 | nt
O=C(NCCc1ccc(Cl)cc1)c1ncoc1-c1cccs1 | nt | -53 | nt | 14 | nt
CC(C)(C)NC(=O)CSc1nc(O)c(Cc2ccccc2F)c(=O)[nH]1 | nt | 5 | nt | 11 | nt
CCOC(=O)Cn1c(C)c(CN2CCn3c(CO)nnc3C2)c2ccccc21 | nt | 36 | nt | 2 | nt
CCC1CCc2c(sc(N)c2C(N)=O)C1 (configuration not stated) | 1 | -12 | -7 | 4 | 0
Cc1ccc(S(=O)(=O)N2CCCC(C(=O)NCCO)C2)cc1 (configuration not stated) | nt | -15 | nt | 10 | nt
COC(=O)c1cc2ccccn2c2c(C(=O)OC)c(C(=O)OC)cc1-2 | 1 | -35 | 0 | 41* | 0
Nc1ccc2c(c1)C(=O)C(=O)c1ccccc1-2 | 1 | 7 | -9 | 30 | 1
O=C(NC1CCCC1)C(c1ccncc1)N(Cc1ccc2c(c1)OCO2)C(=O)Cc1cccs1 (configuration not stated) | nt | 0 | nt | 10 | nt
COc1cccc2c1C(=O)c1c(O)c3c(c(O)c1C2=O)C[C@@](O)(C(=O)CO)C[C@H]3O[C@H]1C[C@@H](N)[C@H](O)[C@@H](C)O1.[W] | nt | 15 | nt | 40* | nt
CCSc1cc(N2CCCC2)nc(-c2ccccc2)n1 | 1 | 64* | 2 | 7 | 0
Cc1cc(/C=C2\NC(=S)N(C)C2=O)ccc1N1CCCC1 | 25 | 2 | -8 | 6 | 21
CCOC(=O)c1cc2occc2n1Cc1ccc(F)cc1 | 0 | 85*! | -2 | 13 | 0
SMILES | ABCG2 inh | EP2 mod | RBBP9 inh | PGE2 EP2 inh | ABCB1 block
CC[n+]1c(/C=C2\C=Cc3cc(C)ccc3N2C)ccc2cccc(C)c21 | nt | -64 | nt | 19 | nt
COc1ccc(/C=C/C(=O)NC(=S)Nc2ccc(S(=O)(=O)Nc3nccnc3OC)cc2)cc1 | -4 | -11 | -2 | 40* | -1
COc1ccc(-c2nc3ccccc3n2Cc2ccc(C)cc2)cc1 | 22 | 62* | -9 | 9 | 8
C#CCCN1CCN(CC2(c3ccc(Cl)cc3)CC2)CC1 | nt | 16 | nt | 8 | nt
COc1ccc(/C=C/C(=O)NC(=S)Nc2ccc(S(=O)(=O)Nc3cc(OC)ncn3)cc2)cc1 | 1 | -77 | 2 | 64* | 1
COc1ccccc1-c1ccc(Cn2c(C)nc3ccc(NC(=O)C4CC4)cc3c2=O)cc1 | nt | -19 | nt | 9 | nt

Compound activity as filed in PubChem.
